Experimental data reported in ChEMBL document CHEMBL1147384, “Cytotoxic diterpenoids from the brown alga Dilophus ligulatus” (1993).
Converted amounts (≈) assume the structure as drawn.

What was measured:
Type in all cases: functional
Conditions in all cases: read-out: ED50 (the source's name)
KB = experiment: Cytotoxicity against human KB cells
Method in brief: (§1)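 Run under the lab's standard cytotoxicity protocols with mercaptopurine as the positive standard. Activity is given as ED50 in μg/ml. Cells were human nasopharynx carcinoma KB, human lung carcinoma NSCLC-N6, murine leukemia P-388, and P-388/DOX, a P-388 line expressing the multidrug-resistance (mdr) gene.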

P388 [1] = experiment: Cytotoxicity against mouse P388 cells; method in brief: as §1
P388 [2] = experiment: Cytotoxicity against mouse doxorubicin-resistant P388 cells; method in brief: as §1
[3] = Cytotoxicity against human NSCLC-N6 cells; method in brief: as §1

SMILES | EC50 (KB) | EC50 (P388 [1]) | EC50 (P388 [2]) | EC50 [3]
CC(=O)O[C@H]1C[C@H](C)[C@H]2C[C@H]2C2=C(COC2=O)[C@H]1[C@H](C)CCC=C(C)C [ACETOXYCRENULIDE] | > 10 µg/mL | > 10 µg/mL | > 10 µg/mL | > 10 µg/mL
CC(=O)O[C@@H]1C(=O)C2C1CC/C=C(\C)CC[C@@H]2[C@H](C)CCC=C(C)C (some centres undefined) [ACETYLCORIACENONE] | > 10 µg/mL | 4.4 µg/mL (≈ 12.7 µM) | > 10 µg/mL | 5.4 µg/mL (≈ 15.6 µM)
CC(=O)O/C=C1/CC/C=C(\C)C[C@@H]2OC(=O)[C@H]1[C@H]2[C@@H](C)CCC=C(C)C [DILOPHOLIDE] | 1.5 µg/mL (≈ 4.16 µM) | 0.5 µg/mL (≈ 1.39 µM) | 12 µg/mL (≈ 33.3 µM) | 3.3 µg/mL (≈ 9.15 µM)
CC(=O)OC[C@H]1/C(C=O)=C\C/C=C(\C)C[C@H](O)[C@@H]1[C@@H](C)CCC=C(C)C [HYDROXYACETYLDICTYOLAL] | 2.1 µg/mL (≈ 5.79 µM) | 3.9 µg/mL (≈ 10.8 µM) | 9.3 µg/mL (≈ 25.7 µM) | 10 µg/mL (≈ 27.6 µM)
CC(=O)O[C@H]1C(=O)C2C1CC/C=C(\C)CC[C@@H]2[C@H](C)CCC=C(C)C (some centres undefined) [ISOACETYLCORIACENONE] | > 10 µg/mL | 6 µg/mL (≈ 17.3 µM) | > 10 µg/mL | 6.82 µg/mL (≈ 19.7 µM)
Sc1ncnc2nc[nH]c12 [MERCAPTOPURINE ANHYDROUS] | 0.54 µg/mL (≈ 3.55 µM) | 0.7 µg/mL (≈ 4.6 µM) | 0.25 µg/mL (≈ 1.64 µM) | 0.76 µg/mL (≈ 4.99 µM)
